Measured values published in paper PMC7425103 (Drug Design, Development and Therapy, 2020).

Key:
Type in all cases: cell-based, human
[1] = system: MCF-7 (breast cancer) cell line; assay: MTT anticancer; conditions: ratio of IC50 values vs reference CA-4
Outline: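 ATCC MCF-7 cells were grown in DMEM with 10% FBS and penicillin/streptomycin. After trypsin detachment they were seeded at 1000–2000 cells/well and held 34 hours at 37°C in 5% CO2. Test compound was added at 0.1, 1, 10, 25 and 100 μM for 72 hours. Then 5% MTT was added for 2 h at 37°C, formazan was dissolved in isopropanol, and absorbance was read at 570 nm. Viability was expressed as % of control and IC50 derived by curve fitting.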

[2] = system: Hep G2 (hepatocellular liver carcinoma) cell line; assay: MTT anticancer; conditions: ratio of IC50 values vs reference CA-4
[3] = system: MCF-7 cell line; assay: Cell cycle analysis by DNA flow cytometry; conditions: MCF-7, at IC50
[4] = system: MCF-7 cell line; assay: Annexin V-FITC/PI staining apoptosis assay; conditions: MCF-7, at IC50, 24 hours
Outline: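 MCF-7 cells were seeded at 4 x 10^6/well and exposed to the test compound for 24 hours. Cells were washed three times with ice-cold PBS and resuspended in PBS. They were then stained with Annexin V-FITC and PI from a kit for 15 minutes at room temperature in the dark, and analysed by flow cytometry.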

COc1cc(/C=C/C(=O)c2ccc(NC(=O)c3ccccc3CN3C(=O)c4ccccc4C3=O)cc2)cc(OC)c1OC [Compound 7j, (E)-2-((1,3-Dioxoisoindolin-2-Yl)Methyl)-N-(4-(3-(3,4,5-Trimethoxyphenyl)Acryloyl)Phenyl)Benzamide]
fold anticancer activity relative to CA-4, MCF-7 [1]: 2.57 fold
fold anticancer activity relative to CA-4, Hep G2 [2]: 4.51 fold
apoptosis at preG1 phase, times higher than entinostat [3]: 1.04 times
cell accumulation percentage at G2/M phase, fold higher than CA-4 [3]: 1.05 fold
percentage of cells at G2/M, folds higher than entinostat [3]: 1.53 fold
cell necrosis, fold increase compared to untreated control [4]: 2.09 fold
early apoptotic cell population, fold more than untreated control [4]: 14.36 fold
late apoptotic cells population, folds increase vs untreated control [4]: 44.60 fold
